Experimental data from publication PMC11348278 (Proceedings of the National Academy of Sciences of the …, 2024).

Columns and labels:
[1] = system: L444P/L444P GCase; test: GCase lysed cell assay; type: cell-based, human; conditions: L444P/L444P fibroblasts, 72 h; for improvement of GCase activity, compound alone: individual treatment (Fig. 5B)
[2] = biological target: isolated recombinant PIKfyve (Homo sapiens, UniProt Q9Y2I7); test: DiscoveRX KINOMEScan for PIKfyve; type: binding
[3] = system: L444P/L444P Gaucher patient fibroblasts; test: Nuclear stain cell toxicity/viability; type: cell-based, human; conditions: 72 h, 2.5 µM A16 / 10 µM A18
Procedure, shortened: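 Toxicity by nuclear stains: fibroblasts at 10,000 cells/well, attached overnight, then treated for 72 h in DMSO (final 0.1%). Stained with Hoechst and SYTOX Orange per the manufacturer's instructions.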

[4] = system: L444P/L444P Gaucher patient fibroblasts; test: CellTiter-Glo ATP-based viability assay, patient fibroblasts; type: cell-based, human; conditions: 72 h
Procedure, shortened: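 Viability by ATP content: fibroblasts seeded at 10,000 cells/well, attached overnight, then treated for 72 h in DMSO (final 0.1%). CellTiter-Glo added per the manufacturer's instructions; luminescence-based ATP read-out.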

[5] = system: ISR and KEGG lysosome pathway genes; type: cell-based, human; conditions: L444P fibroblasts, 24 h; A16 500 nM, A18 1 µM, Apilimod 50 nM
[6] = system: U251 cells; test: PIKfyve-related vacuolization, brightfield microscopy of U251 cells; type: cell-based, human; conditions: high concentrations
Procedure, shortened: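 U251 cells plated at 25,000 cells/well, attached overnight, then treated for 24 h in DMSO (final 0.1%). Vacuolization observed by brightfield microscopy.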

[7] = placebo-controlled trials; cited from earlier work
[8] = system: integrated stress response (eIF2B); conditions: read-out: IC50 (reversal of ISR effects); cited from earlier work

Sequence of isolated recombinant PIKfyve (Q9Y2I7 whole entry): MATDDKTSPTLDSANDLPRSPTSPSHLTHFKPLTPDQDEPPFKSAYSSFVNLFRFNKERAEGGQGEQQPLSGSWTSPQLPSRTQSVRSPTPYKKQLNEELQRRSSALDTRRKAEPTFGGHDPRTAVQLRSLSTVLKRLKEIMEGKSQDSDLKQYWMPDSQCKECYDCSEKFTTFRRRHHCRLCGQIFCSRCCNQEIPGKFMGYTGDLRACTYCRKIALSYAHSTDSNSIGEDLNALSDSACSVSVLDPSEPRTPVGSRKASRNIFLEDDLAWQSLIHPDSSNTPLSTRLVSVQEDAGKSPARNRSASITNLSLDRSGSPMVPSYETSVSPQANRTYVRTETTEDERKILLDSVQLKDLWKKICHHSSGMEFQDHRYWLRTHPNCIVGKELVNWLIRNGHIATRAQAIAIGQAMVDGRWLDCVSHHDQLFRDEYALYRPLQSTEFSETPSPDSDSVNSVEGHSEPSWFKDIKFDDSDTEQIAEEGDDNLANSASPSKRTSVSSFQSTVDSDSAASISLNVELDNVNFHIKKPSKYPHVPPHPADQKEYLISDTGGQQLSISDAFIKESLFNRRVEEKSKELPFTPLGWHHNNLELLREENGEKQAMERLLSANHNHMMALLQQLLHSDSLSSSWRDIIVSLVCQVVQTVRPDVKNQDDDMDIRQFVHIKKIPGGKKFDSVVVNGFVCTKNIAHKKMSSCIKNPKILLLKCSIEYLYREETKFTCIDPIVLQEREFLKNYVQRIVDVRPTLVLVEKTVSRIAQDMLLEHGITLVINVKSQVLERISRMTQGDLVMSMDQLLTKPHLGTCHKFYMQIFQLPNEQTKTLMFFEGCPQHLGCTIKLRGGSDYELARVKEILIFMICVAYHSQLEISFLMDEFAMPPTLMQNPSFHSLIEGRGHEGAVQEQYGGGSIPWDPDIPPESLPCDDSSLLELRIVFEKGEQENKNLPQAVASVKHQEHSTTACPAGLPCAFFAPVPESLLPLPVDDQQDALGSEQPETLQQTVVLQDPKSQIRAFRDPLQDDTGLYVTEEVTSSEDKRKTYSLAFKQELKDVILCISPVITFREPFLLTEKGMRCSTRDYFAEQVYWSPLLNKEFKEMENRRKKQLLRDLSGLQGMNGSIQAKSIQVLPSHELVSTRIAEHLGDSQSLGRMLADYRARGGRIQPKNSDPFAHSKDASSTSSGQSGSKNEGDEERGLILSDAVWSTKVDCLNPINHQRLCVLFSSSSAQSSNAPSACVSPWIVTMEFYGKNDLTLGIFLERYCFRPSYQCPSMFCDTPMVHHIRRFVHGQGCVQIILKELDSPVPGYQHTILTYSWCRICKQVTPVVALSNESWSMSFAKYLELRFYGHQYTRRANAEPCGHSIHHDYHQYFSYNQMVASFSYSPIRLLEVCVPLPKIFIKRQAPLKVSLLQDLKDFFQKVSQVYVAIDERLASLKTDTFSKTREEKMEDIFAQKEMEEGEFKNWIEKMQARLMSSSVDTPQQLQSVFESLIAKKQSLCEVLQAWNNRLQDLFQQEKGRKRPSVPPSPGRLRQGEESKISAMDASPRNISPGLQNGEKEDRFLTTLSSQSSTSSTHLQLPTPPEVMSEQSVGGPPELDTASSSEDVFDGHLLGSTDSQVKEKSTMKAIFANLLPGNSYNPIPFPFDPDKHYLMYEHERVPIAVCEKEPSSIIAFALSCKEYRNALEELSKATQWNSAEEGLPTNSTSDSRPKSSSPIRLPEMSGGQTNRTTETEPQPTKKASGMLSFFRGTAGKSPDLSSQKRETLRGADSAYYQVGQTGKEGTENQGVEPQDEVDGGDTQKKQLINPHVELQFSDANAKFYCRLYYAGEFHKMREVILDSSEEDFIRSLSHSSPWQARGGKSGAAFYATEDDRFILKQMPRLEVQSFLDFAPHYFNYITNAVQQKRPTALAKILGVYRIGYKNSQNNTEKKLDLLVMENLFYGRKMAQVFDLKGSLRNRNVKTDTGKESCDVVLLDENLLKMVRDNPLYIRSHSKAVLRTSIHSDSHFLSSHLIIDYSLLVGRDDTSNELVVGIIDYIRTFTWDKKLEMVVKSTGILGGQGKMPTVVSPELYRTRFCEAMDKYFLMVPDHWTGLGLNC

| Compound | increase of GCase activity, cotreatment with ISRIB (observed) ([1]; A16 + ISRIB (Fig. 5B)) | improvement of GCase activity, compound alone [1] | Kd [2] [nM] | cell toxicity (Hoechst and Sytox Orange staining) [3] | cell viability (CellTiter-Glo ATP-based) [4] | ISR activation by RNAseq-based transcriptional changes [5] | vacuolization phenotype [6] | efficacy in autoimmune disorders (Crohn's Disease, Rheumatoid Arthritis) [7] | safety and pharmacokinetic profiles [7] | IC50 [8] [nM] |
| --- | --- | --- | --- | --- | --- | --- | --- | --- | --- | --- |
| c1ccc2c(-c3nn4c(-c5ccncc5)nnc4s3)c[nH]c2c1 [A16] | ~ 100% | ~ 70% | < 0.17 | minimal cell toxicity | above vehicle treatment | do not see RNAseq-based transcriptional changes | vacuolization phenotype |  |  |  |
| Ic1ccc(Nc2nc(NCCN3CCOCC3)nc(N3CCOCC3)n2)cc1 [A18] |  |  |  | minimal cell toxicity | above vehicle treatment | do not see RNAseq-based transcriptional changes | vacuolization phenotype |  |  |  |
| Cc1cccc(/C=N/Nc2cc(N3CCOCC3)nc(OCCc3ccccn3)n2)c1 [Apilimod] |  |  |  |  |  | do not see RNAseq-based transcriptional changes |  | failed to show any efficacy | favorable safety and pharmacokinetic profiles |  |
| O=C(COc1ccc(Cl)cc1)NC1CCC(NC(=O)COc2ccc(Cl)cc2)CC1 (stereo not shown) [ISRIB, reference compound] |  | ~ 10% |  |  |  |  |  |  |  | 5 |
